Laboratory results reported in ChEMBL document CHEMBL1125245, “Quinolone antibacterials: preparation and activity of bridged bicyclic analogues of the C7-piperazine” (J Med Chem, 1991).

System: not listed separately
Test: Compound evaluated in vitro against five gram-negative bacterial strains and geometric means of the minimum inhibitory concentrations (MIC) reported.
Type: functional
Design: unit not given here
Details: not given
Procedure, shortened: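 Geometric mean MIC across five Gram-negative strains (E. coli H560, E. coli Vogel, Enterobacter cloacae MA 2646, Klebsiella pneumoniae MGH-2, Proteus rettgeri M1771). Mean taken as antilog of the averaged log MIC values.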

Q: For CN1CC2CCC1CN2c1c(F)cc2c(=O)c(C(=O)O)cn(C3CC3)c2c1F (configuration not stated), which MIC is on record?
A: 0.13

Q: For Nc1c(F)c(N2C[C@H]3CC2CN3)c(F)c2c1c(=O)c(C(=O)O)cn2C1CC1, which MIC is on record?
A: 0.04

Q: Which MIC does the source give for Cl.N[C@H]1C[C@H]2CC[C@@H](C1)N2c1nc2c(cc1F)c(=O)c(C(=O)O)cn2C1CC1 here?
A: 0.79

Q: With O=C(O)c1cn(C2CC2)c2cc(N3CCN4CCC3C4)c(F)cc2c1=O (configuration not stated) as the compound, how does the MIC read?
A: 0.03

Q: For Br.Nc1c(F)c(N2C[C@@H]3CC2CN3)c(F)c2c1c(=O)c(C(=O)O)cn2C1CC1, which MIC is on record?
A: 0.07

Q: Which MIC does the source give for CCN[C@@H]1C[C@H]2CC[C@@H](C1)N2c1nc2c(cc1F)c(=O)c(C(=O)O)cn2C1CC1 here?
A: 0.6

Q: With NC1CCN(c2c(F)cc3c(=O)c(C(=O)O)cn(C4CC4)c3c2F)CC1 as the compound, how does the MIC read?
A: 0.2

Q: Which MIC does the source give for O=C(O)c1cn(C2CC2)c2c(F)c(N3C[C@H]4CC3CN4)c(F)cc2c1=O here?
A: 0.07

Q: Which MIC does the source give for CCN[C@H]1C[C@H]2CC[C@@H](C1)N2c1c(F)cc2c(=O)c(C(=O)O)cn(C3CC3)c2c1F here?
A: 0.6

Q: For O=C(O)c1cn(C2CC2)c2nc(N3CC4CCC3CN4)c(F)cc2c1=O (configuration not stated), which MIC is on record?
A: 0.13

System: Escherichia coli
Test: In vivo protection against gram-negative Escherichia coli vogel in mouse after oral administration.
Details: read-out: PD50

Q: For CN1CC2CCC1CN2c1c(F)cc2c(=O)c(C(=O)O)cn(C3CC3)c2c1F (configuration not stated), which ED50 is on record?
A: < 1.6 mg/kg

Q: Which ED50 does the source give for Nc1c(F)c(N2C[C@H]3CC2CN3)c(F)c2c1c(=O)c(C(=O)O)cn2C1CC1 here?
A: 5 mg/kg

Q: With Cl.N[C@H]1C[C@H]2CC[C@@H](C1)N2c1nc2c(cc1F)c(=O)c(C(=O)O)cn2C1CC1 as the compound, how does the ED50 read?
A: 71 mg/kg

Q: Which ED50 does the source give for O=C(O)c1cn(C2CC2)c2cc(N3CCN4CCC3C4)c(F)cc2c1=O (configuration not stated) here?
A: 1 mg/kg

Q: Which ED50 does the source give for Br.Nc1c(F)c(N2C[C@@H]3CC2CN3)c(F)c2c1c(=O)c(C(=O)O)cn2C1CC1 here?
A: 6.1 mg/kg

Q: With CCN[C@@H]1C[C@H]2CC[C@@H](C1)N2c1nc2c(cc1F)c(=O)c(C(=O)O)cn2C1CC1 as the compound, how does the ED50 read?
A: 21 mg/kg

Q: Which ED50 does the source give for NC1CCN(c2c(F)cc3c(=O)c(C(=O)O)cn(C4CC4)c3c2F)CC1 here?
A: 4.7 mg/kg

Q: Which ED50 does the source give for O=C(O)c1cn(C2CC2)c2c(F)c(N3C[C@H]4CC3CN4)c(F)cc2c1=O here?
A: 1.7 mg/kg

Q: For CCN[C@H]1C[C@H]2CC[C@@H](C1)N2c1c(F)cc2c(=O)c(C(=O)O)cn(C3CC3)c2c1F, which ED50 is on record?
A: > 12.5 mg/kg

Q: For O=C(O)c1cn(C2CC2)c2nc(N3CC4CCC3CN4)c(F)cc2c1=O (configuration not stated), which ED50 is on record?
A: 1.7 mg/kg

Target: DNA gyrase (Escherichia coli, UniProt P0AES4+P0AES6)
Test: Compound evaluated in vitro for the ability to inhibit gyrase.
Type: protein-complex assay
Details: read-out: I50 (converted)
Procedure, shortened: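 DNA gyrase isolated from Escherichia coli H560 cells; inhibition given as I50.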

Q: For CN1CC2CCC1CN2c1c(F)cc2c(=O)c(C(=O)O)cn(C3CC3)c2c1F (configuration not stated), which IC50 is on record?
A: 16.2 µM

Q: Which IC50 does the source give for Nc1c(F)c(N2C[C@H]3CC2CN3)c(F)c2c1c(=O)c(C(=O)O)cn2C1CC1 here?
A: 36.7 µM

Q: With Cl.N[C@H]1C[C@H]2CC[C@@H](C1)N2c1nc2c(cc1F)c(=O)c(C(=O)O)cn2C1CC1 as the compound, how does the IC50 read?
A: 18.3 µM

Q: With O=C(O)c1cn(C2CC2)c2cc(N3CCN4CCC3C4)c(F)cc2c1=O (configuration not stated) as the compound, how does the IC50 read?
A: 8.39 µM

Q: With CCN[C@@H]1C[C@H]2CC[C@@H](C1)N2c1nc2c(cc1F)c(=O)c(C(=O)O)cn2C1CC1 as the compound, how does the IC50 read?
A: 15.7 µM

Q: For NC1CCN(c2c(F)cc3c(=O)c(C(=O)O)cn(C4CC4)c3c2F)CC1, which IC50 is on record?
A: < 1.38 µM

Q: Which IC50 does the source give for O=C(O)c1cn(C2CC2)c2c(F)c(N3C[C@H]4CC3CN4)c(F)cc2c1=O here?
A: 7.75 µM

Q: For CCN[C@H]1C[C@H]2CC[C@@H](C1)N2c1c(F)cc2c(=O)c(C(=O)O)cn(C3CC3)c2c1F, which IC50 is on record?
A: 15.1 µM

Q: Which IC50 does the source give for O=C(O)c1cn(C2CC2)c2nc(N3CC4CCC3CN4)c(F)cc2c1=O (configuration not stated) here?
A: 17.6 µM

System: Streptococcus pneumoniae
Test: In vivo protection against gram-positive Streptococcus pneumonia (SV-1) in mouse after oral administration.
Type: functional
Details: read-out: PD50

Q: For Nc1c(F)c(N2C[C@H]3CC2CN3)c(F)c2c1c(=O)c(C(=O)O)cn2C1CC1, which ED50 is on record?
A: > 100 mg/kg

Q: With O=C(O)c1cn(C2CC2)c2cc(N3CCN4CCC3C4)c(F)cc2c1=O (configuration not stated) as the compound, how does the ED50 read?
A: 35 mg/kg

Q: Which ED50 does the source give for O=C(O)c1cn(C2CC2)c2c(F)c(N3C[C@H]4CC3CN4)c(F)cc2c1=O here?
A: > 100 mg/kg

Q: Which ED50 does the source give for O=C(O)c1cn(C2CC2)c2nc(N3CC4CCC3CN4)c(F)cc2c1=O (configuration not stated) here?
A: > 100 mg/kg

System: Streptococcus pneumoniae
Test: In vivo protection against gram-positive Streptococcus pneumonia (SV-1) in mouse after subcutaneous administration
Type: functional
Details: sc, read-out: PD50

Q: With Nc1c(F)c(N2C[C@H]3CC2CN3)c(F)c2c1c(=O)c(C(=O)O)cn2C1CC1 as the compound, how does the ED50 read?
A: 13 mg/kg

Q: Which ED50 does the source give for O=C(O)c1cn(C2CC2)c2cc(N3CCN4CCC3C4)c(F)cc2c1=O (configuration not stated) here?
A: 11 mg/kg

Q: With O=C(O)c1cn(C2CC2)c2c(F)c(N3C[C@H]4CC3CN4)c(F)cc2c1=O as the compound, how does the ED50 read?
A: 18.5 mg/kg

Q: Which ED50 does the source give for O=C(O)c1cn(C2CC2)c2nc(N3CC4CCC3CN4)c(F)cc2c1=O (configuration not stated) here?
A: 15.1 mg/kg

System: not listed separately
Test: Compound evaluated in vitro against five gram-positive bacterial strains and geometric means of the minimum inhibitory concentrations (MIC) reported.
Type: functional
Design: unit not given here
Details: not given
Procedure, shortened: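 Geometric mean MIC across five Gram-positive strains, taken as antilog of the averaged log MIC values.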

Q: Which MIC does the source give for CN1CC2CCC1CN2c1c(F)cc2c(=O)c(C(=O)O)cn(C3CC3)c2c1F (configuration not stated) here?
A: 0.15

Q: With Nc1c(F)c(N2C[C@H]3CC2CN3)c(F)c2c1c(=O)c(C(=O)O)cn2C1CC1 as the compound, how does the MIC read?
A: 0.09

Q: For Cl.N[C@H]1C[C@H]2CC[C@@H](C1)N2c1nc2c(cc1F)c(=O)c(C(=O)O)cn2C1CC1, which MIC is on record?
A: 0.4

Q: For O=C(O)c1cn(C2CC2)c2cc(N3CCN4CCC3C4)c(F)cc2c1=O (configuration not stated), which MIC is on record?
A: 0.09

Q: With Br.Nc1c(F)c(N2C[C@@H]3CC2CN3)c(F)c2c1c(=O)c(C(=O)O)cn2C1CC1 as the compound, how does the MIC read?
A: 0.25

Q: For CCN[C@@H]1C[C@H]2CC[C@@H](C1)N2c1nc2c(cc1F)c(=O)c(C(=O)O)cn2C1CC1, which MIC is on record?
A: 0.53

Q: For NC1CCN(c2c(F)cc3c(=O)c(C(=O)O)cn(C4CC4)c3c2F)CC1, which MIC is on record?
A: 0.08

Q: With O=C(O)c1cn(C2CC2)c2c(F)c(N3C[C@H]4CC3CN4)c(F)cc2c1=O as the compound, how does the MIC read?
A: 0.53

Q: Which MIC does the source give for CCN[C@H]1C[C@H]2CC[C@@H](C1)N2c1c(F)cc2c(=O)c(C(=O)O)cn(C3CC3)c2c1F here?
A: 0.46

Q: With O=C(O)c1cn(C2CC2)c2nc(N3CC4CCC3CN4)c(F)cc2c1=O (configuration not stated) as the compound, how does the MIC read?
A: 0.11

System: Escherichia coli
Test: In vivo protection against gram-negative Escherichia coli vogel in mouse after subcutaneous administration
Details: sc, read-out: PD50

Q: Which ED50 does the source give for CN1CC2CCC1CN2c1c(F)cc2c(=O)c(C(=O)O)cn(C3CC3)c2c1F (configuration not stated) here?
A: < 1.6 mg/kg

Q: Which ED50 does the source give for Nc1c(F)c(N2C[C@H]3CC2CN3)c(F)c2c1c(=O)c(C(=O)O)cn2C1CC1 here?
A: 1 mg/kg

Q: With Cl.N[C@H]1C[C@H]2CC[C@@H](C1)N2c1nc2c(cc1F)c(=O)c(C(=O)O)cn2C1CC1 as the compound, how does the ED50 read?
A: 6 mg/kg

Q: With O=C(O)c1cn(C2CC2)c2cc(N3CCN4CCC3C4)c(F)cc2c1=O (configuration not stated) as the compound, how does the ED50 read?
A: 0.3 mg/kg

Q: Which ED50 does the source give for Br.Nc1c(F)c(N2C[C@@H]3CC2CN3)c(F)c2c1c(=O)c(C(=O)O)cn2C1CC1 here?
A: 1.1 mg/kg

Q: With CCN[C@@H]1C[C@H]2CC[C@@H](C1)N2c1nc2c(cc1F)c(=O)c(C(=O)O)cn2C1CC1 as the compound, how does the ED50 read?
A: 9.1 mg/kg

Q: With NC1CCN(c2c(F)cc3c(=O)c(C(=O)O)cn(C4CC4)c3c2F)CC1 as the compound, how does the ED50 read?
A: 1.4 mg/kg

Q: Which ED50 does the source give for O=C(O)c1cn(C2CC2)c2c(F)c(N3C[C@H]4CC3CN4)c(F)cc2c1=O here?
A: 0.4 mg/kg

Q: Which ED50 does the source give for CCN[C@H]1C[C@H]2CC[C@@H](C1)N2c1c(F)cc2c(=O)c(C(=O)O)cn(C3CC3)c2c1F here?
A: 6.5 mg/kg

Q: Which ED50 does the source give for O=C(O)c1cn(C2CC2)c2nc(N3CC4CCC3CN4)c(F)cc2c1=O (configuration not stated) here?
A: 0.7 mg/kg
